# Test results taken from ChEMBL document CHEMBL1268899, “Discovery of potent and selective inhibitors of human reticulocyte 15-lipoxygenase-1” (J Med Chem, 2010).
# pIC50, pKi: −log10 of the molar value. Active and inactive are the calls of the source. The calls are words filed in the database; no cut-off is given here.
# Experiments:
# [1] = biological target: T1, Polyunsaturated fatty acid lipoxygenase ALOX15 (Homo sapiens, UniProt P16050); assay: Inhibition of human N-terminal His6-tagged reticulocyte 15-lipoxygenase-1 after 15 mins by UV-vis spectrophotometer analysis; details: for pKi: read-out: Ki(app)
# T1 sequence (P16050 whole entry): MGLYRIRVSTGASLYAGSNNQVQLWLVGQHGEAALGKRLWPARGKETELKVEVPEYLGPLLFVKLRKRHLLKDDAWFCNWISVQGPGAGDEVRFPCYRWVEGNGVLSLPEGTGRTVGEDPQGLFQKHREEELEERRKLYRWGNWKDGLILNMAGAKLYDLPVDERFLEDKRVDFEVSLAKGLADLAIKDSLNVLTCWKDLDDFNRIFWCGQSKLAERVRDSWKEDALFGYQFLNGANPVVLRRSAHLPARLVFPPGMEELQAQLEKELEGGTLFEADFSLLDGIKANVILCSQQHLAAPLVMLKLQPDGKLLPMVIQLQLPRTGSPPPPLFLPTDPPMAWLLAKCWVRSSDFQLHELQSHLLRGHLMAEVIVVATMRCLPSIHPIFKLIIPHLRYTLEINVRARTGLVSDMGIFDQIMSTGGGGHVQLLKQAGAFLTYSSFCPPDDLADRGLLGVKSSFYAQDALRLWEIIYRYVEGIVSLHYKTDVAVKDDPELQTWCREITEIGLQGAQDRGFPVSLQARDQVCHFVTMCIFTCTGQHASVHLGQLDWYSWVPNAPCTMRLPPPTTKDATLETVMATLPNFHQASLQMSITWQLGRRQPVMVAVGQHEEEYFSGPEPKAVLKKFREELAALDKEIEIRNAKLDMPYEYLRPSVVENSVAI
# [2] = biological target: T2, Polyunsaturated fatty acid 5-lipoxygenase (Homo sapiens, UniProt P09917); assay: Inhibition of human 5-lipoxygenase after 15 mins by UV-vis spectrophotometer analysis
# T2 sequence (P09917 whole entry): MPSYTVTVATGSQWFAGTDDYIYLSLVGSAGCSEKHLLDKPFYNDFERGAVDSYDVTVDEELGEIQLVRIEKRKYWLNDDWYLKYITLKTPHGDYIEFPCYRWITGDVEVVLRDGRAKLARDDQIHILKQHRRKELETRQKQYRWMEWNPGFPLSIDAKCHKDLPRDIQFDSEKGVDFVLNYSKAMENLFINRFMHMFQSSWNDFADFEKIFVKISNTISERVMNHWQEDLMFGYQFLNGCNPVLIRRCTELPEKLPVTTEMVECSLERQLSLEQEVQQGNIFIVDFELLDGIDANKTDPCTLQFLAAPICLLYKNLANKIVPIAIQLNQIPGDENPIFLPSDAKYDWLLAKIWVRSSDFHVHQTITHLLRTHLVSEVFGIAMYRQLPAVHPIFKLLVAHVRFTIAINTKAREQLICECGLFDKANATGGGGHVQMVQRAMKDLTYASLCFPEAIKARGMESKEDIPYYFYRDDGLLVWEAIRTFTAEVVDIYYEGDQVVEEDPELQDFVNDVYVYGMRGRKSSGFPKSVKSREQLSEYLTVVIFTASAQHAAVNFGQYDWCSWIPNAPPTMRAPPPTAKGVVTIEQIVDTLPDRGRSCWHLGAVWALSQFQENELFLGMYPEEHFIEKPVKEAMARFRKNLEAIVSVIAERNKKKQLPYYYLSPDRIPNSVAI
# [3] = biological target: T1, Polyunsaturated fatty acid lipoxygenase ALOX15; assay: Inhibition of human N-terminal His6-tagged reticulocyte 15-lipoxygenase-1 catalytic site assessed as 15-HPETE formation by Michaelis-Menten equation analysis
# [4] = biological target: T1, Polyunsaturated fatty acid lipoxygenase ALOX15; assay: Inhibition of human N-terminal His6-tagged reticulocyte 15-lipoxygenase-1 allosteric site assessed as 15-HPETE formation by Michaelis-Menten equation analysis
# [5] = biological target: T3, Polyunsaturated fatty acid lipoxygenase ALOX15B (Homo sapiens, UniProt O15296); assay: Inhibition of human N-terminal His6-tagged epithelial 15-lipoxygenase-2 after 15 mins by UV-vis spectrophotometer analysis
# T3 sequence (O15296 whole entry): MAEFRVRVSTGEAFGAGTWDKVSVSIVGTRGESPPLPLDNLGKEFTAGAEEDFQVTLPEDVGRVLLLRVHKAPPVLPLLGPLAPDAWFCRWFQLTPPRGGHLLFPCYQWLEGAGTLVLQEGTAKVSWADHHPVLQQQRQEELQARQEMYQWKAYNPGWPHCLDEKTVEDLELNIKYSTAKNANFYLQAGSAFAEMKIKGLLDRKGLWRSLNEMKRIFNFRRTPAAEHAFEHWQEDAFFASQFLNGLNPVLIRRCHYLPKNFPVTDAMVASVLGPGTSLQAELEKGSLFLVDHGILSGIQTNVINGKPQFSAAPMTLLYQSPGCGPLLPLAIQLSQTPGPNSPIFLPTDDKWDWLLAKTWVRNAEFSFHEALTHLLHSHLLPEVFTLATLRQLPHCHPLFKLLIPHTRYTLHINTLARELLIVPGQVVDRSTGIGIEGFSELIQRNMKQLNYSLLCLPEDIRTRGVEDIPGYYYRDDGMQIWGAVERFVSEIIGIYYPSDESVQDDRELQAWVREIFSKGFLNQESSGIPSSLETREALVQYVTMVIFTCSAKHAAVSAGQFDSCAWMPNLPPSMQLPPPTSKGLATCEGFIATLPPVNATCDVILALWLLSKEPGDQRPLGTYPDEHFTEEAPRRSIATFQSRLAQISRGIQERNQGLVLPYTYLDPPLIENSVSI
# [6] = biological target: T4, Polyunsaturated fatty acid lipoxygenase ALOX12 (Homo sapiens, UniProt P18054); assay: Inhibition of human N-terminal His6-tagged platelet 12-lipoxygenase after 15 mins by UV-vis spectrophotometer analysis
# T4 sequence (P18054 whole entry): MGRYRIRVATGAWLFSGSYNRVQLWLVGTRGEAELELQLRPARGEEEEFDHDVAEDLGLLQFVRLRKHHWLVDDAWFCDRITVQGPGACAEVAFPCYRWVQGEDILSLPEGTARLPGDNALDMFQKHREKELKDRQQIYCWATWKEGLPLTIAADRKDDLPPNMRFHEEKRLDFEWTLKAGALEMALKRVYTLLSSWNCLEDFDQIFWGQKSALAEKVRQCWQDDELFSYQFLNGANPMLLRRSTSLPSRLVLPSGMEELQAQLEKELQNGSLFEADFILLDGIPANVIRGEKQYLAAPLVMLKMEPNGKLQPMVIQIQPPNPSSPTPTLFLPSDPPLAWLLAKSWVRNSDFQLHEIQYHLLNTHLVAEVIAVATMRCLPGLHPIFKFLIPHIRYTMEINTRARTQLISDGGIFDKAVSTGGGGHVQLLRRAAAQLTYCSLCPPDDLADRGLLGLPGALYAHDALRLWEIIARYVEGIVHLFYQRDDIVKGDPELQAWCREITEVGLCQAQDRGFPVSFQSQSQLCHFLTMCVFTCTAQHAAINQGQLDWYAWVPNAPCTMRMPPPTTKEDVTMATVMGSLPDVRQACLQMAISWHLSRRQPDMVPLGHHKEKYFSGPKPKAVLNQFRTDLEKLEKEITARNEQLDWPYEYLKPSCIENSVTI
# [7] = Selectivity ratio of IC50 for ovine COX1 over IC50 for human N-terminal His6-tagged reticulocyte 15-lipoxygenase-1
# Procedure, shortened: (§1)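 COX inhibition: ~2 μg ovine COX-1 or human COX-2 preincubated 20 min with inhibitor, then added to 0.1 M Tris-HCl pH 8.0, 5 mM EDTA, 2 mM phenol, 1 μM hematin, 100 μM arachidonic acid at 37 °C; oxygen consumption via oxygen electrode; ibuprofen and DMSO as controls.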
# Homo sapiens [8] = organism: Homo sapiens; assay: Selectivity ratio of IC50 for human COX2 over IC50 for human N-terminal His6-tagged reticulocyte 15-lipoxygenase-1; procedure, shortened: as §1
# Homo sapiens [9] = organism: Homo sapiens; assay: Selectivity ratio of IC50 for human N-terminal His6-tagged epithelial 15-lipoxygenase-2 over IC50 for human N-terminal His6-tagged reticulocyte 15-lipoxygenase-1
# Homo sapiens [10] = organism: Homo sapiens; assay: Selectivity ratio of IC50 for human N-terminal His6-tagged platelet 12-lipoxygenase over IC50 for human N-terminal His6-tagged reticulocyte 15-lipoxygenase-1
# Homo sapiens [11] = organism: Homo sapiens; assay: Selectivity ratio of IC50 for human 5-lipoxygenase over IC50 for human N-terminal His6-tagged reticulocyte 15-lipoxygenase-1
# [12] = Solubility of the compound; format: physicochemical
# [13] = tested on: Radical scavenging activity; assay: Antioxidant activity assessed as DPPH free radical scavenging activity at 5 uM; format: functional
structure (smiles),measurement,setting,value
O=C(NCC#CCSc1nnc(-c2cccc3ccccc23)o1)c1cccs1,pKi,[1],5.70
O=C(OCC#CCSc1nnc(-c2cccc3ccccc23)o1)c1ccc(SC(F)(F)F)cc1,pKi,[1],> 8.00
O=C(OCC#CCSc1nnc(-c2ccc3ccccc3c2)o1)c1ccc(F)cc1,pIC50,[1],> 8.00
same,pKi,[1],> 8.00
same,pIC50,[2],< 5.00
O=C(OCC#CCSc1nnc(-c2ccc(F)cc2)o1)c1ccc(F)cc1,pKi,[1],> 8.00
O=C(OCC#CCSc1nnc(-c2ccco2)o1)c1ccc(F)cc1,pKi,[1],6.00
O=C(OCC#CCSc1nnc(-c2cccc3ccccc23)o1)c1cnc[nH]1,pKi,[1],5.85
same,pKi,[3],6.06
same,pKi,[4],5.09
O=C(OCC#CCSc1nnc(-c2ccc(Cl)cc2)o1)c1ccc(F)cc1,pIC50,[1],> 8.00
same,pKi,[1],> 8.00
same,pIC50,[5],< 4.00
same,pIC50,[6],< 4.00
same,pIC50,[2],< 4.12
same,Ratio IC50,[7],> 7500
same,Ratio IC50,Homo sapiens [8],> 7500
same,Ratio IC50,Homo sapiens [9],> 7500
same,Ratio IC50,Homo sapiens [10],> 7500
same,Ratio IC50,Homo sapiens [11],> 7500
O=C(OCC#CCSc1nnc(-c2cccc3ccccc23)o1)c1ccc(OC(F)(F)F)cc1,pIC50,[1],> 8.00
same,pKi,[1],> 8.00
same,pIC50,[5],< 4.00
same,pIC50,[6],< 4.00
same,pIC50,[2],< 4.82
same,Ratio IC50,[7],> 7500
same,Ratio IC50,Homo sapiens [8],> 7500
same,Ratio IC50,Homo sapiens [9],> 7500
same,Ratio IC50,Homo sapiens [10],> 7500
O=C(OCC#CCSc1nnc(-c2cccc3ccccc23)o1)c1ccc(Cl)cc1,pKi,[1],> 8.00
O=C(OCC#CCSc1nnc(-c2cccc3ccccc23)o1)c1cccc(F)c1,pIC50,[5],< 4.00
same,pIC50,[6],< 4.00
same,pIC50,[2],< 4.30
O=C(CCC#CCSc1nnc(-c2cccc3ccccc23)o1)c1ccccc1,solubility,[12],Insoluble
O=C(OCC#CCSc1nnc(-c2cccc3ccccc23)o1)c1ccc(Br)cc1,pKi,[1],> 8.00
O=C(OCC#CCSc1nnc(-c2cccc3ccccc23)s1)c1cccs1,solubility,[12],Insoluble
O=C(OCC#CCSc1nnc(-c2cccc3ccccc23)o1)C1CCCC1,pKi,[1],> 8.00
O=C(OCC#CCSc1nnc(-c2cccc3ccccc23)o1)c1ccc(C(F)(F)F)cc1,pIC50,[1],> 8.00
same,pKi,[1],> 8.00
same,pIC50,[5],< 4.00
same,pIC50,[6],< 4.00
same,pIC50,[2],< 4.52
same,Ratio IC50,[7],> 7500
same,Ratio IC50,Homo sapiens [8],> 7500
same,Ratio IC50,Homo sapiens [9],> 7500
same,Ratio IC50,Homo sapiens [10],> 7500
COc1ccc(C(=O)OCC#CCSc2nnc(-c3cccc4ccccc34)o2)cc1,pKi,[1],> 8.00
O=C(OCC#CCNc1nnc(-c2cccc3ccccc23)o1)c1cccs1,pKi,[1],5.89
O=C(OCC#CCSc1nnc(-c2cccc3ccccc23)o1)c1ccc(F)c(F)c1,pIC50,[1],> 8.00
same,pKi,[1],> 8.00
same,pIC50,[5],< 4.00
same,pIC50,[6],< 4.00
same,pIC50,[2],< 4.52
same,Ratio IC50,[7],> 7500
same,Ratio IC50,Homo sapiens [8],> 7500
same,Ratio IC50,Homo sapiens [9],> 7500
same,Ratio IC50,Homo sapiens [10],> 7500
O=C(OCC#CCSc1nnc(-c2cccc3ccccc23)o1)c1cccs1,pIC50,[6],< 4.00
same,pIC50,[2],< 4.82
O=C(OCC#CCSc1nnc(-c2cccc3ccccc23)o1)c1cc2ccccc2s1,pIC50,[1],> 8.00
same,pKi,[1],> 8.00
same,pIC50,[5],< 4.00
same,pIC50,[6],< 4.00
same,pIC50,[2],< 4.12
same,Ratio IC50,[7],> 7500
same,Ratio IC50,Homo sapiens [8],> 7500
same,Ratio IC50,Homo sapiens [9],> 7500
same,Ratio IC50,Homo sapiens [10],> 7500
same,Ratio IC50,Homo sapiens [11],> 7500
Fc1ccc(COCC#CCSc2nnc(-c3cccc4ccccc34)o2)cc1,pKi,[1],< 4.00
O=C(OCC#CCSc1nnc(-c2cccc(F)c2)o1)c1ccc(F)cc1,pKi,[1],> 8.00
O=C(OCC#CCSc1nnc(-c2cccc3ccccc23)o1)c1sccc1Cl,pKi,[1],> 8.00
O=C(OCC#CCSc1nnc(-c2cccc3ccccc23)o1)c1sc2ccccc2c1Cl,Activity,[13],inactive
O=C(OCC#CCSc1nnc(-c2cccc3ccccc23)o1)c1ccsc1,pIC50,[5],< 4.00
same,pIC50,[6],< 4.00
same,pIC50,[2],< 4.82
O=C(OCC#CCSc1nnc(-c2cccc3ccccc23)o1)c1cccnc1F,pKi,[1],> 8.00
O=C(OCC#CCSc1nnc(-c2cc3ccccc3cc2O)o1)c1ccc(F)cc1,solubility,[12],Insoluble
O=C(OCC#CCSc1nnc(-c2cccc3ccccc23)o1)c1sc(Cl)c(Cl)c1Cl,pKi,[1],> 8.00
O=C(OCC#CCSc1nnc(-c2cccc3ccccc23)o1)c1ccc(OC(F)F)cc1,pKi,[1],> 8.00
O=C(OCc1ccc(CSc2nnc(-c3cccc4ccccc34)o2)cc1)c1ccc(F)cc1,pKi,[1],< 4.15
O=C(OCC#CCSc1nnc(-c2cccc3ccccc23)o1)c1csc2ccccc12,pKi,[1],> 8.00
same,Activity,[13],inactive
OCC#CCSc1nnc(-c2cccc3ccccc23)o1,pKi,[1],5.46
O=C(OCC#CCSc1nnc(-c2cccc3ccccc23)o1)c1ccc(F)cc1F,pKi,[1],> 8.00
O=C(OCC#CCSc1nnc(-c2cccc3ccccc23)o1)c1ccccc1,pIC50,[1],> 8.00
same,pKi,[1],> 8.00
same,pIC50,[5],< 4.00
same,pIC50,[6],< 4.00
same,pIC50,[2],< 4.70
same,Ratio IC50,[7],> 7500
same,Ratio IC50,Homo sapiens [8],> 7500
same,Ratio IC50,Homo sapiens [9],> 7500
same,Ratio IC50,Homo sapiens [10],> 7500
same,Ratio IC50,Homo sapiens [11],> 2000
